Experimental data as given in ChEMBL document CHEMBL3352511, “Pyrrole-3-carboxamides as potent and selective JAK2 inhibitors” (Bioorg Med Chem, 2014).
Converted amounts (≈) assume the structure as drawn.

Key:
[1] = target: Tyrosine-protein kinase JAK2 (Homo sapiens, UniProt O60674)
[2] = Antiproliferative activity against human DERL7 cells after 72 hrs by Cell Titer-Glo assay; assay type: functional, cell-based; details: DERL7, 72 h
[3] = test system: A2780; experiment: Antiproliferative activity against human A2780 cells after 72 hrs by Cell Titer-Glo assay; assay type: functional, cell-based; details: A2780, 72 h
[4] = target: Tyrosine-protein kinase JAK2 (Homo sapiens, UniProt O60674, V617F)
[5] = Solubility of the compound in buffer at pH7; assay type: physicochemical; details: pH 7
[6] = Cmax in Balb nu/nu mouse at 10 mg/kg, iv; assay type: ADME, organism-based; design: dose 10 mg/kg, route intravenous; details: in vivo
Outline: (§1)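 Overnight-fasted male Nu/Nu mice, single intravenous dose in 10% Tween 80 in 5% dextrose, three mice. Saphenous vein blood taken at predose, 0.083, 0.5, 1, 6 and 24 h. Plasma obtained by centrifugation at 10,000g, 3 min, 4 °C, stored at -80 °C, then analysed by LC/MS/MS.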

[7] = (§2) AUC(infinity) in Balb nu/nu mouse at 10 mg/kg, iv; assay type: ADME, organism-based, Plasma; design: dose 10 mg/kg, route intravenous, time infinity; details: Balb nu/nu, plasma
Outline: as §1

[8] = Clearance in Balb nu/nu mouse at 10 mg/kg, iv; assay type: ADME, organism-based; design: dose 10 mg/kg, route intravenous; details: in vivo
Outline: as §1

[9] = Volume of distribution at steady state in Balb nu/nu mouse at 10 mg/kg, iv; assay type: ADME, organism-based; design: dose 10 mg/kg, route intravenous; details: in vivo, read-out: Vdss
Outline: as §1

[10] = Half life in Balb nu/nu mouse at 10 mg/kg, iv; assay type: ADME, organism-based; design: dose 10 mg/kg, route intravenous; details: in vivo
Outline: as §1

[11] = Cmax in Balb nu/nu mouse at 10 mg/kg, po; assay type: ADME, organism-based; design: dose 10 mg/kg, route oral; details: in vivo
Outline: (§3)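 Overnight-fasted male Nu/Nu mice, single oral dose in 0.5% methocel, three mice. Saphenous vein blood taken at predose, 0.083, 0.5, 1, 6 and 24 h. Plasma obtained by centrifugation at 10,000g, 3 min, 4 °C, stored at -80 °C, then analysed by LC/MS/MS.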

[12] = AUC(infinity) in Balb nu/nu mouse at 10 mg/kg, po; assay type: ADME, organism-based; design: time infinity, dose 10 mg/kg, route oral; details: plasma
Outline: as §3

[13] = Half life in Balb nu/nu mouse at 10 mg/kg, po; assay type: ADME, organism-based; design: dose 10 mg/kg, route oral; details: in vivo
Outline: as §3

[14] = Oral bioavailability in Balb nu/nu mouse at 10 mg/kg; assay type: ADME, organism-based; details: in vivo
Outline: as §3

[15] = test system: Mus musculus; experiment: as §2; assay type: ADME, organism-based, Plasma; design: dose 10 mg/kg, route intravenous, time infinity; details: in vivo
Outline: as §1

Tyrosine-protein kinase JAK2 (Homo sapiens, UniProt O60674, V617F), sequence (O60674 whole entry V617F): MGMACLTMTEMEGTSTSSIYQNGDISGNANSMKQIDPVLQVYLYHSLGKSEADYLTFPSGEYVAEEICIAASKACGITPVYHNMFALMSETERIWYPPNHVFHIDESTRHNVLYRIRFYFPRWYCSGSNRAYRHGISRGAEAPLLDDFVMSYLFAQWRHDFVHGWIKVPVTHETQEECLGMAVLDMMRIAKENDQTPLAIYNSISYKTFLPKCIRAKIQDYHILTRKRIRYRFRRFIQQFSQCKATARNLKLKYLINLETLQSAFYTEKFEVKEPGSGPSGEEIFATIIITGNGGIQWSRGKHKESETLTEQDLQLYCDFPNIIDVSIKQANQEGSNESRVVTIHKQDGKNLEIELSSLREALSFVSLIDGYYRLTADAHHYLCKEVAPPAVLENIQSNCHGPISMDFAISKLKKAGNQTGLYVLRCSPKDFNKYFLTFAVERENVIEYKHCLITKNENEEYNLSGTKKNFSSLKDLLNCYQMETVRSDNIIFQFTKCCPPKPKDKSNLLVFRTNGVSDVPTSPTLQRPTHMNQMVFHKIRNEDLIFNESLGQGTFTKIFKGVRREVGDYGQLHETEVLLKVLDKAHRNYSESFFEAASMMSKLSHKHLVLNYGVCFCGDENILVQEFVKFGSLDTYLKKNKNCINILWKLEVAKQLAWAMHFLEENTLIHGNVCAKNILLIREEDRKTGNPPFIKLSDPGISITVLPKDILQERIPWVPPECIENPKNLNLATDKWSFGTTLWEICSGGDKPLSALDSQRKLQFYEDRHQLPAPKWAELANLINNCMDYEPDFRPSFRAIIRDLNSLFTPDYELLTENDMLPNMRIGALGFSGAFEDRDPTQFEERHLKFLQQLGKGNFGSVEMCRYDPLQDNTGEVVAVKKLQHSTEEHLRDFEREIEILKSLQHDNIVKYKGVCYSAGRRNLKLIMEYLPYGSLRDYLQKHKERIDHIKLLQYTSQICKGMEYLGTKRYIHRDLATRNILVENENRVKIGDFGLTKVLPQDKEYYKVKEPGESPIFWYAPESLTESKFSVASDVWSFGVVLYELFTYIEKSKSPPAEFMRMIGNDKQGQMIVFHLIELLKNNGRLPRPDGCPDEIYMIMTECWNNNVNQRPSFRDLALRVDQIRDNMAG
Tyrosine-protein kinase JAK2 (Homo sapiens, UniProt O60674), sequence (O60674 whole entry): as the sequence (O60674 whole entry V617F) above, with F617V counted along it

IC50 [1] [nM]	IC50 [4] [nM]	SMILES	other results
	700	NC(=O)c1cc(-c2ccnc(N)n2)[nH]c1-c1cc(Cl)ccc1Cl	IC50 [2]: 1660 nM; IC50 [3]: 2460 nM
617		NC(=O)c1cc(-c2ccnc(N)n2)[nH]c1-c1cccc(Cl)c1	
35	480	CNC(=O)c1cc(-c2ccnc(N)n2)[nH]c1-c1cc(Cl)ccc1C	IC50 [2]: 2070 nM; IC50 [3]: 980 nM
308		COc1ccc(Cl)cc1-c1[nH]c(-c2ccnc(N)n2)cc1C(N)=O	
150		CC(C)c1ccc(Cl)cc1-c1[nH]c(-c2ccnc(N)n2)cc1C(N)=O	
53		NC(=O)c1cc(-c2ccnc(N)n2)[nH]c1-c1cc(Cl)ccc1C(F)(F)F	
695		Cc1ccccc1-c1[nH]c(-c2ccnc(N)n2)cc1C(N)=O	
3060		Cc1ccc(Cl)cc1-c1[nH]c(-c2ccnc(N)n2)cc1C(=O)N(C)C	
615		NC(=O)c1cc(-c2ccnc(N)n2)[nH]c1-c1ccccc1Cl	

Continued, compound first:

SMILES	IC50 [1] [nM]	IC50 [4] [nM]	other results
Cc1ccc(Cl)cc1-c1[nH]c(-c2ccncn2)cc1C(N)=O	1240		
Cc1ccc(Cl)cc1-c1[nH]c(-c2ccnc(N)n2)cc1C(=O)Nc1ccccc1	247		
COc1ccc(CNc2nccc(-c3cc(C(N)=O)c(-c4cc(Cl)ccc4C)[nH]3)n2)cc1	394		
Cc1ccc(Cl)cc1-c1[nH]c(-c2ccnc(N)n2)cc1C(=O)NCCF	114		
Cc1ccc(Cl)cc1-c1c(C(N)=O)cc(-c2ccnc(N)n2)n1C	66		
Cc1ccc(Cl)cc1-c1[nH]c(-c2ccnc(Nc3ccc(N4CCN(C)CC4)cc3)n2)cc1C(N)=O	59		
CCc1ccc(C(F)(F)F)cc1-c1[nH]c(-c2ccnc(N)n2)cc1C(N)=O		320	IC50 [2]: 1470 nM; IC50 [3]: 2210 nM; solubility [5]: 182 µM (≈ 68.3 µg/mL); Cmax [6]: 38.9 µM; AUC(0-inf) [7]: 20.7 µM·h; clearance [8]: 21.6 mL/min/kg; Vd [9]: 0.6 L/kg; half-life [10]: 60 min; Cmax [11]: 4.4 µM; AUC(0-inf) [12]: 4.6 µM·h; half-life [13]: 108 min; bioavailability [14]: 24%
CCNC(=O)c1cc(-c2ccnc(N)n2)[nH]c1-c1cc(Cl)ccc1C	109		
NC(=O)c1cc(-c2ccnc(N)n2)[nH]c1-c1cc(OC(F)(F)F)ccc1Cl	24	1100	
Cc1ccc(Cl)cc1-c1[nH]c(-c2ccnc(N)n2)cc1C(=O)NCc1ccccc1	154		
NC(=O)c1cc(-c2ccnc(N)n2)[nH]c1-c1cc(C(F)(F)F)ccc1C(F)(F)F	21	3070	
Cc1ccc(Cl)cc1-c1[nH]c(-c2ccnc(N)n2)cc1C(N)=O			IC50 [2]: 740 nM; IC50 [3]: 380 nM
Cc1ccc(Cl)cc1-c1c(C(N)=O)cc(-c2ccnc(Nc3ccc(N4CCN(C)CC4)cc3)n2)n1C	22	250	
Cc1ccc(Cl)cc1-c1[nH]c(-c2ccnc(N)n2)cc1C(=O)NCCO	57		
Cc1ccc(Cl)cc1-c1[nH]c(-c2ccnc(N)n2)cc1C(=O)NC1CCN(C)CC1	46	> 3000	
Cc1ccc(Cl)cc1-c1[nH]c(-c2ccnc(N)n2)cc1C(=O)NCC(C)C	384		
CCc1ccc(Cl)cc1-c1[nH]c(-c2ccnc(N)n2)cc1C(N)=O			IC50 [2]: 880 nM; IC50 [3]: 2000 nM; solubility [5]: 200 µM (≈ 68.4 µg/mL); Cmax [6]: 4.5 µM; AUC [15]: 2 µM·h; Vd [9]: 1.8 L/kg; half-life [10]: 12 min; Cmax [11]: 0.6 µM; AUC(0-inf) [12]: 0.7 µM·h; half-life [13]: 48 min; bioavailability [14]: 17%
NC(=O)c1cc(-c2ccnc(N)n2)[nH]c1-c1ccccc1	3200		
Cc1ccc(C(F)(F)F)cc1-c1[nH]c(-c2ccnc(N)n2)cc1C(N)=O	10	760	IC50 [2]: 640 nM; IC50 [3]: 440 nM
CNCCNC(=O)c1cc(-c2ccnc(N)n2)[nH]c1-c1cc(Cl)ccc1C	44	> 3000	
